Active and inactive are the calls of the source. No cut-off for these calls is given here.
Columns and labels:
MKN-74 [1] = assay: Induction of autophagy in human MKN74 cells assessed as increase in p62 degradation at 0.5 uM measured up to 24 hrs by Western blot analysis; format: functional, cell-based
In short: (§1)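 MKN-74 cells treated with 0.5 μM; LC3 (LC3-II) and p62 levels analyzed by immunoblotting.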

MKN-74 [2] = assay: Induction of autophagy in human MKN74 cells harboring ATG5 siRNA assessed as increase in LC3-2 expression at 0.5 uM by Western blot analysis; format: functional, cell-based
In short: (§2)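 MKN-74 cells transfected with ATG5 or negative-control siRNA for the indicated times, then 0.5 μM. ATG5, LC3 and p62 immunoblotted, with GAPDH loading control.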

MKN-74 [3] = assay: Induction of autophagy in human MKN74 cells assessed as increase in p62 degradation at 0.5 uM measured after 24 hrs in presence of autophagy inhibitor 3-methyladenine by Western blot analysis; format: functional, cell-based
In short: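 MKN-74 cells given 0.5 μM for 24 h with or without 3-MA; LC3 and p62 immunoblotted.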

[4] = Effect on Ras/Raf/MEK/ERK signaling in human MKN74 cells assessed as change in p38 phosphorylation at Thr180/Tyr182 residue at 0.5 uM measured up to 24 hrs by Western blot analysis; format: cell-based
In short: (§3)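 MKN-74 cells exposed to 0.5 μM for 0, 6, 12 and 24 h. Ras, Raf, p-MEK1/2, MEK1/2, p-JNK, JNK, p-p38 and p38 immunoblotted, with GAPDH as loading control.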

MKN-74 [5] = assay: Antiproliferative activity against human MKN74 cells assessed as reduction in cell viability measured after 24 hrs; format: functional, cell-based; conditions: MKN-74, 24 h
[6] = Tmax in Sprague-Dawley rat at 10 mg/kg, po by LC-MS analysis; format: ADME, organism-based; conditions: in vivo
In short: (§4)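 Two groups of rats (3 per group) received a single dose, either 1 mg/kg i.v. or 10 mg/kg p.o. Plasma concentrations were followed to derive Tmax, Cmax, T1/2, AUC and F. Data are from triple testing (± standard deviation).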

[7] = Cmax in Sprague-Dawley rat at 10 mg/kg, po by LC-MS analysis; format: ADME, organism-based; set-up: dose 10 mg/kg, route oral; conditions: in vivo
In short: (§5)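 Rats, two groups of 3; single i.v. dose 1 mg/kg or oral dose 10 mg/kg. Plasma concentration-time profiles used to derive T1/2, Tmax, Cmax, AUC0-t, AUC0-∞ and oral bioavailability. Data from triplicate testing, ± standard deviation.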

Mus musculus [8] = assay: In vivo inhibition of ERK1/2 in BALB/c mouse xenografted with human MKN74 cells assessed as reduction in ERK1/2 phosphorylation at 50 mg/kg, po administered once daily for 16 days measured post-last dose by Western blot analysis; format: functional, organism-based
In short: (§6)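 Two individual tumors excised from xenograft mice were lysed. ERK1/2, p-ERK1/2, ERK5 and p-ERK5 detected by western blot.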

HeLa = assay: Antiproliferative activity against human HeLa cells assessed as reduction in cell viability measured after 24 hrs; format: functional, cell-based
MKN-74 [9] = assay: Antitumor activity against human MKN74 cells xenografted in BALB/c mouse assessed as reduction in tumor volume at 50 mg/kg, po administered once daily for 16 days measured every 3 days during compound dosing; format: functional, organism-based
In short: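 Female nude mice bearing subcutaneous HL-60, MKN-74 or HeLa xenografts, 8 per group. Dosing was vehicle control or 50 mg/kg p.o. once daily for 16 days. Tumor volume followed over time, mean ± SEM.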

[10] = target: Mitogen-activated protein kinase 7 (Homo sapiens) (UniProt Q13164); assay: Inhibition of ERK5 in human MKN74 cells assessed as reduction in ERK5 phosphorylation at T218/Y220 residue at 0.5 uM measured up to 24 hrs by Western blot analysis; format: cell-based
Chain of Mitogen-activated protein kinase 7 (Homo sapiens) (Q13164 2-816 limits assumed): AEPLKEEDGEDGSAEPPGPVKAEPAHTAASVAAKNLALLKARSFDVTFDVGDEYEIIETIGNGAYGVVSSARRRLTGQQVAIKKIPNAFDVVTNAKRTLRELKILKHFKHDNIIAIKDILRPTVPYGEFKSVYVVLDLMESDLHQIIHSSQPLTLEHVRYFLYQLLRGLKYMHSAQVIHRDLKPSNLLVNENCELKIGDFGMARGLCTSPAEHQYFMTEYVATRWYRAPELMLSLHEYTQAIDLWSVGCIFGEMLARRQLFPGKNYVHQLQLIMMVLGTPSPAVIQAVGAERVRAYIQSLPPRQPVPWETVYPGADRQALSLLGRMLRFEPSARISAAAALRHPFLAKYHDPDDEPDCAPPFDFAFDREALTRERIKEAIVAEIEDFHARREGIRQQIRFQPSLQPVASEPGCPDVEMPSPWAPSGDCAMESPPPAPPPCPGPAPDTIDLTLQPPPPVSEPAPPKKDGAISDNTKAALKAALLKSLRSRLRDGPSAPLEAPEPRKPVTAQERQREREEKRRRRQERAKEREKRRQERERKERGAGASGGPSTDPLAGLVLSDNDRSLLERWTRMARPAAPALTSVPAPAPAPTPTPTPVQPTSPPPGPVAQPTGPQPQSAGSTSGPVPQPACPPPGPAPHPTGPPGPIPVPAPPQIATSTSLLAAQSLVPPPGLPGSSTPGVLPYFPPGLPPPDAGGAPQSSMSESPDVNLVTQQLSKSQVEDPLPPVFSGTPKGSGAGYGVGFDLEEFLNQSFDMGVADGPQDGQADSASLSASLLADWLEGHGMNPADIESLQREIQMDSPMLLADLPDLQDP

Mus musculus [11] = assay: In vivo inhibition of ERK5 in BALB/c mouse xenografted with human MKN74 cells assessed as reduction in ERK5 phosphorylation at 50 mg/kg, po administered once daily for 16 days measured post-last dose by Western blot analysis; format: functional, organism-based; in short: as §6
MKN-74 [12] = assay: Induction of autophagy in human MKN74 cells assessed as increase in LC3-2 expression at 0.5 uM measured up to 24 hrs by Western blot analysis; format: functional, cell-based; in short: as §1
[13] = AUC (0 to infinity) in Sprague-Dawley rat at 1 mg/kg, iv by LC-MS analysis; format: ADME, organism-based; set-up: dose 1 mg/kg, route intravenous, time infinity; conditions: in vivo; in short: as §5
[14] = target: MAPK3/MAPK7 (Homo sapiens) (UniProt P27361+Q13164); assay: Inhibition of ERK1/5 in human MKN74 cells assessed as reduction in c-MYC phosphorylation at S62 residue at 0.5 uM measured up to 24 hrs by Western blot analysis; format: cell-based
Chain of MAPK3/MAPK7 (Homo sapiens) (P27361 whole entry, looked up, the tested form may be a part): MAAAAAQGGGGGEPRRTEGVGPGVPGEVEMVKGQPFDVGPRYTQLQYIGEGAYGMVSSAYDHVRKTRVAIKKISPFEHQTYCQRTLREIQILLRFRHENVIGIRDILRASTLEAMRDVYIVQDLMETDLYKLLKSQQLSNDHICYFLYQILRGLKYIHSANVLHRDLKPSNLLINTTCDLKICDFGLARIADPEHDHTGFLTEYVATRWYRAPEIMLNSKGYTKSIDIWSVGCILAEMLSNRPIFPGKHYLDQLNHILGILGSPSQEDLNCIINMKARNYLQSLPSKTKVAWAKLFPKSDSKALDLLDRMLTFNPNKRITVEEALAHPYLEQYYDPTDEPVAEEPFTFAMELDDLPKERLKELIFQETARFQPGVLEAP
Chain of MAPK3/MAPK7 (Homo sapiens) (Q13164 whole entry, looked up, the tested form may be a part): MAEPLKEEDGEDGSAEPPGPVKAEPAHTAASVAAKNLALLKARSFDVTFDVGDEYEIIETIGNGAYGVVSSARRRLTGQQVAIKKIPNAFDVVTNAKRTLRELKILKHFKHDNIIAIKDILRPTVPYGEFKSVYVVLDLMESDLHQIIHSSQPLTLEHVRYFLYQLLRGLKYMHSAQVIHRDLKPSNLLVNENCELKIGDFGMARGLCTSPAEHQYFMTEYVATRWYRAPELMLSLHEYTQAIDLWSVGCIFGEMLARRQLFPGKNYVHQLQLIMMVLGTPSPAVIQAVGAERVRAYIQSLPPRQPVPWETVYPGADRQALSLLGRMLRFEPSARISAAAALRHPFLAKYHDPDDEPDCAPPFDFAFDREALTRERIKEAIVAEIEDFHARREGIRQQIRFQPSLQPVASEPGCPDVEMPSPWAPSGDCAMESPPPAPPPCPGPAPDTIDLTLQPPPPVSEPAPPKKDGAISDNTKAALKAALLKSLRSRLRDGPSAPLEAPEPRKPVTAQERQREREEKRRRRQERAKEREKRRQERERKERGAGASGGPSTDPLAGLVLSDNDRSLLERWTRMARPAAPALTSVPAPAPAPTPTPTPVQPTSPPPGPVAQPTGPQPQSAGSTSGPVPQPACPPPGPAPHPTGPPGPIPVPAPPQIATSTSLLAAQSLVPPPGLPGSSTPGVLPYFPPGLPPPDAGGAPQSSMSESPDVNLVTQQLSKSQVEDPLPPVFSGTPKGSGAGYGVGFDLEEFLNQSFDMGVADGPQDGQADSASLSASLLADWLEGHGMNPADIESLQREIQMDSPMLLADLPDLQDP

[15] = target: Mitogen-activated protein kinase 7 (Homo sapiens) (UniProt Q13164); assay: Inhibition of wild-type human partial length ERK5 (M1 to A409 residues) expressed in bacterial expression system at 1 uM by Kinomescan method relative to control
In short: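 KINOMEscan binding assays over a 100-kinase panel, with test compound at 1 μM. Results are given as % inhibition.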

[16] = target: Mitogen-activated protein kinase 3 (Homo sapiens) (UniProt P27361); assay: Inhibition of ERK1 (unknown origin) at 1 uM by Z'-Lyte assay relative to control
Chain of Mitogen-activated protein kinase 3 (Homo sapiens) (P27361 whole entry): as the sequence (P27361 whole entry, looked up, the tested form may be a part) above

[17] = Effect on Ras/Raf/MEK/ERK signaling in human MKN74 cells assessed as change in MEK1/2 expression at 0.5 uM measured up to 24 hrs by Western blot analysis; format: cell-based; in short: as §3
Mus musculus [18] = assay: In vivo inhibition of ERK1/2 in BALB/c mouse xenografted with human MKN74 cells assessed as reduction in phosphorylated ERK1/2 expression at 50 mg/kg, po administered once daily for 16 days measured post-last dose by immunohistochemical analysis; format: functional, organism-based
In short: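 Tumors excised from control and 50 mg/kg p.o.-treated xenograft mice were immunostained for Ki-67, p-ERK1/2 and p-ERK5. Positive-cell percentage quantified and compared with control.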

[19] = Half life in Sprague-Dawley rat at 1 mg/kg, iv by LC-MS analysis; format: ADME, organism-based; conditions: in vivo; in short: as §5
[20] = target: Mitogen-activated protein kinase 7 (Homo sapiens) (UniProt Q13164); assay: Inhibition of ERK5 in human MKN74 cells harboring ERK1/2 siRNA assessed as reduction in ERK5 phosphorylation at 0.5 uM by Western blot analysis; format: cell-based
In short: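 MKN-74 cells were transfected with ERK1/2-specific siRNA or negative-control siRNA, then exposed to compound. ERK1/2, p-ERK1/2, ERK5 and p-ERK5 were read by immunoblotting, with GAPDH as loading control.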

[21] = Effect on Ras/Raf/MEK/ERK signaling in human MKN74 cells assessed as change in p38 expression at 0.5 uM measured up to 24 hrs by Western blot analysis; format: cell-based; in short: as §3
MKN-74 [22] = assay: Induction of autophagy in human MKN74 cells harboring ATG5 siRNA assessed as increase in p62 degradation at 0.5 uM by Western blot analysis; format: functional, cell-based; in short: as §2
[23] = Oral bioavailability in Sprague-Dawley rat at 10 mg/kg by LC-MS analysis; format: ADME, organism-based; conditions: in vivo; in short: as §4
MKN-74 [24] = assay: Induction of autophagy in human MKN74 cells transfected with GFP-mRFP-LC3 assessed as increase in LC3 puncta formation at 0.5 uM measured after 24 hrs by fluorescence microscopic analysis; format: functional, cell-based
In short: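 MKN-74 cells transfected with GFP-mRFP-LC3 plasmid, treated 24 h at 0.5 μM. GFP-LC3 puncta imaged by fluorescence microscopy.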

HL-60 = assay: Induction of autophagy in human HL60 cells; format: functional, cell-based

IC50 (MKN-74 [5]): 2550 nM
Tmax [6]: 45 min
Cmax [7]: 1560 ng/mL
IC50 (HeLa): > 50000 nM
inhibition [10]: Active
AUC(0-inf) [13]: 1840 ng·h/mL
inhibition [14]: Active
inhibition [15]: 87%
inhibition [16]: 93.5%
half-life [19]: 57 min
inhibition [20]: Active
bioavailability [23]: 27.6%
SMILES: NC(=O)c1c(NC(=O)c2ccccc2Cl)sc2c1CCN(C(=S)Nc1ccccc1Cl)C2
Activity (MKN-74 [1]): Active
Activity (MKN-74 [2]): inactive
Activity (MKN-74 [3]): inactive
Activity [4]: inactive
inhibition (Mus musculus [8]): Active
Activity (MKN-74 [9]): Active
inhibition (Mus musculus [11]): Active
Activity (MKN-74 [12]): Active
Activity [17]: inactive
inhibition (Mus musculus [18]): Active
Activity [21]: inactive
Activity (MKN-74 [22]): inactive
Activity (MKN-74 [24]): Active
Activity (HL-60): inactive
